Experimental data published in ChEMBL document CHEMBL4152311, “Structure-activity relationship studies and pharmacological characterization of N5-heteroarylalkyl-substituted-2-(2-furanyl)thiazolo[5,4-d]pyrimidine-5,7-diamine-based derivatives as inverse agonists at human A2A adenosine receptor” (Eur J Med Chem, 2018).

What was measured:
[1] = target: T1, Adenosine receptor A1 (Homo sapiens) (UniProt P30542); experiment: Inverse agonist activity at human adenosine A1 receptor expressed in CHO cells assessed as cAMP accumulation at 10 uM measured after 150 mins in presence of [3H]cAMP by scintillation counting method relative to control; assay type: functional, cell-based
T1 sequence (whole entry): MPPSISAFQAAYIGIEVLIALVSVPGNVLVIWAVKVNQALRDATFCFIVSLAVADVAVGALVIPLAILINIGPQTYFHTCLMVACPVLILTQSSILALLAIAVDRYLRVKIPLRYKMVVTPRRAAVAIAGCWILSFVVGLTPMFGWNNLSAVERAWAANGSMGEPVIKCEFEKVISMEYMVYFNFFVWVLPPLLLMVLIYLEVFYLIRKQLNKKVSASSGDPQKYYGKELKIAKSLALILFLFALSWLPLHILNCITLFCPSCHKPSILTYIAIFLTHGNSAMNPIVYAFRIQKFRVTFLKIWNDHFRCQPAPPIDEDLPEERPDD
Method in brief: (§1)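 Intact CHO cells expressing human A1, A2B or A3 receptor (grown in DMEM F12) exposed to test compound at 10 μM under basal conditions, no agonist; cAMP measured by competitive protein binding with [3H]-cAMP. Result as percent of basal cAMP (basal = 100%); mean ± SEM.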

[2] = target: T2, Adenosine receptor A3 (Homo sapiens) (UniProt P0DMS8); experiment: Inverse agonist activity at human adenosine A3 receptor expressed in CHO cells assessed as cAMP accumulation at 10 uM measured after 150 mins in presence of [3H]cAMP by scintillation counting method relative to control; assay type: functional, cell-based; method in brief: as §1
T2 sequence (whole entry): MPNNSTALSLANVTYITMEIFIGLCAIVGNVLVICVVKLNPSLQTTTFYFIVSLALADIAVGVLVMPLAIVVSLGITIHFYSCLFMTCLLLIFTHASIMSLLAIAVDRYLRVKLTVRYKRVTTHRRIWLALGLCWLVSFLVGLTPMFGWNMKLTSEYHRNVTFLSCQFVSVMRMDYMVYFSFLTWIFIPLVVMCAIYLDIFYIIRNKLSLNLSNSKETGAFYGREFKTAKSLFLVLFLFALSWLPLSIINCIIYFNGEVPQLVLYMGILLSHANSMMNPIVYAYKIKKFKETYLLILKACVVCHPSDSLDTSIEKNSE

[3] = target: T3, Adenosine receptor A2b (Homo sapiens) (UniProt P29275); experiment: Inverse agonist activity at human adenosine A2B receptor expressed in CHO cells assessed as cAMP accumulation at 10 uM measured after 150 mins in presence of [3H]cAMP by scintillation counting method relative to control; assay type: functional, cell-based; method in brief: as §1
T3 sequence (whole entry): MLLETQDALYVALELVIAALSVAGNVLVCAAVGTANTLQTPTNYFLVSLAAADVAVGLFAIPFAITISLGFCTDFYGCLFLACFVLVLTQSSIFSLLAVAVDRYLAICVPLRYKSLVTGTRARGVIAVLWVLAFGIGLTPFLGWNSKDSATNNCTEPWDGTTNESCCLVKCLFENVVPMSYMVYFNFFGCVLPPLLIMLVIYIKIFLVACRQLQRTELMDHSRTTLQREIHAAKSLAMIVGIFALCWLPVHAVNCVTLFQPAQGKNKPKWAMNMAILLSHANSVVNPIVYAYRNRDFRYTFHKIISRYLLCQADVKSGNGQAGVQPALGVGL

Adenosine receptor A2a [4] = target: T4, Adenosine receptor A2a (Homo sapiens, UniProt P29274); experiment: Displacement of [3H]ZM241385 from human adenosine A2A receptor expressed in CHO cell membranes measured after 60 mins by scintillation counting method
Adenosine receptor A1 = target: T5, Adenosine receptor A1 (Homo sapiens, UniProt P30542); experiment: Displacement of [3H]DPCPX from human adenosine A1 receptor expressed in CHO cell membranes measured after 90 mins by scintillation counting method
T5 sequence (P30542 whole entry): T1 sequence (whole entry)

Adenosine receptor A3 = target: T6, Adenosine receptor A3 (Homo sapiens, UniProt P0DMS8); experiment: Displacement of [125I]AB-MECA from human adenosine A3 receptor expressed in CHO cell membranes measured after 120 mins by scintillation counting method
T6 sequence (P0DMS8 whole entry): T2 sequence (whole entry)
Method in brief: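 Membranes from CHO cells transfected with the human receptor (A1 or A3) competed against [3H]DPCPX (A1) or [125I]AB-MECA (A3) over a range of test concentrations, per earlier-described method; percent inhibition taken at 10 μM.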

Adenosine receptor A2b = target: T7, Adenosine receptor A2b (Homo sapiens, UniProt P29275); experiment: Antagonist activity at human adenosine A2B receptor expressed in CHO cells assessed as inhibition of NECA-stimulated cAMP accumulation measured after 150 mins in presence of [3H]cAMP by scintillation counting method
T7 sequence (P29275 whole entry): T3 sequence (whole entry)

Adenosine receptor A2a [5] = target: T4, Adenosine receptor A2a; experiment: Inverse agonist activity at human adenosine A2A receptor expressed in CHO cells assessed as inhibition of cAMP accumulation measured after 150 mins in presence of [3H]cAMP by scintillation counting method; assay type: functional, cell-based
Adenosine receptor A2a [6] = target: T4, Adenosine receptor A2a; experiment: Antagonist activity against human adenosine A2A receptor expressed in CHO cells assessed as inhibition of CGS21680-stimulated cAMP accumulation measured after 150 mins in presence of [3H]cAMP by scintillation counting method; assay type: functional, cell-based

T4 sequence (P29274 whole entry): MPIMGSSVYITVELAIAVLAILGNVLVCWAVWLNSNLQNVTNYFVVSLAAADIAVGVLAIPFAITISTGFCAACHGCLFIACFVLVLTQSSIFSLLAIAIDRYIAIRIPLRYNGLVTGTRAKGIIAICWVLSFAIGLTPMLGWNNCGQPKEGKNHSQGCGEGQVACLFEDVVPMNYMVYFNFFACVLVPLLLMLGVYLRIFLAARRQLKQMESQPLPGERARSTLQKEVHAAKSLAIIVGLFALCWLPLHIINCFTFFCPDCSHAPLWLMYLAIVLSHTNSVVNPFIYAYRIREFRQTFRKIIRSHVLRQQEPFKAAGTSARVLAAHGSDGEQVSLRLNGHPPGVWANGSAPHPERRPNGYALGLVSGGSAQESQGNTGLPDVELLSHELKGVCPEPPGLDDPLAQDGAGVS

| SMILES | Activity [1] [%] | Activity [2] [%] | Activity [3] [%] | KiH (Adenosine receptor A2a [4]) [fM] | KiL (Adenosine receptor A2a [4]) [nM] | Ki (Adenosine receptor A1) [nM] | Ki (Adenosine receptor A2a [4]) [nM] | Ki (Adenosine receptor A3) [nM] | IC50 (Adenosine receptor A2b) [nM] | IC50 (Adenosine receptor A2a [5]) [nM] | IC50 (Adenosine receptor A2a [6]) [nM] |
| --- | --- | --- | --- | --- | --- | --- | --- | --- | --- | --- | --- |
| Nc1nc(NCCc2ccc(O)cc2)nc2nc(-c3ccco3)nn12 | 101 | 105 | – | – | – | – | – | – | – | – | – |
| Nc1nc(NCc2cnccn2)nc2sc(-c3ccco3)nc12 | 102 | 98 | 102 | – | – | – | – | – | – | – | – |
| Nc1nc(NCCc2cccnc2)nc2sc(-c3ccco3)nc12 | 102 | 102 | 97 | – | – | – | – | – | – | – | – |
| Nc1nc(NCc2ccccn2)nc2sc(-c3ccco3)nc12 | 103 | 101 | 98 | – | – | – | – | – | – | – | – |
| COc1cccc(CNc2nc(N)c3nc(-c4ccc(C)o4)sc3n2)c1 | – | – | – | – | – | 70 | 144 | 160 | 120 | – | – |
| Nc1nc(NCc2ccncc2)nc2sc(-c3ccco3)nc12 | 103 | 102 | 103 | – | – | – | – | – | – | – | – |
| Nc1nc(NCc2ccco2)nc2sc(-c3ccco3)nc12 | 101 | 104 | 101 | 39 | 1.73 | – | – | – | – | – | – |
| Nc1nc(NCc2cccnc2)nc2sc(-c3ccco3)nc12 | 96 | 100 | 97 | 217 | 0.68 | – | – | – | – | – | – |
| Nc1nc(NCCc2ccco2)nc2sc(-c3ccco3)nc12 | 95 | 97 | 103 | – | – | – | – | – | – | – | – |
| COc1ccccc1CNc1nc(N)c2nc(-c3ccc(C)o3)sc2n1 | – | – | – | – | – | 29 | 20 | 141 | 389 | – | – |

Results, then the molecule that gave them:

| Activity [1] [%] | Activity [2] [%] | Activity [3] [%] | KiH (Adenosine receptor A2a [4]) [fM] | KiL (Adenosine receptor A2a [4]) [nM] | Ki (Adenosine receptor A1) [nM] | Ki (Adenosine receptor A2a [4]) [nM] | Ki (Adenosine receptor A3) [nM] | IC50 (Adenosine receptor A2b) [nM] | IC50 (Adenosine receptor A2a [5]) [nM] | IC50 (Adenosine receptor A2a [6]) [nM] | SMILES |
| --- | --- | --- | --- | --- | --- | --- | --- | --- | --- | --- | --- |
| 100 | 94 | 99 | 10.6 | 18 | – | – | – | – | – | – | Nc1nc(NCCc2cccs2)nc2sc(-c3ccco3)nc12 |
| – | – | – | – | – | 37 | 22 | 430 | 2770 | – | – | COc1cccc(CNc2nc(N)c3nc(-c4cccs4)sc3n2)c1 |
| 99 | 103 | 106 | – | – | 17.3 | 2.24 | 275 | 4570 | 3.36 | 4.41 | COc1ccccc1CNc1nc(N)c2nc(-c3cccs3)sc2n1 |
| 98 | 105 | 99 | – | – | – | – | – | – | – | – | Nc1nc(NCc2ccsc2)nc2sc(-c3ccco3)nc12 |
| – | – | – | – | – | 71 | 34 | 15.3 | 91 | – | – | Cc1ccc(-c2nc3c(N)nc(NCc4cccs4)nc3s2)o1 |
| 98 | 96 | 99 | 10.7 | 3.82 | – | – | – | – | – | – | Nc1nc(NCc2cccs2)nc2sc(-c3ccco3)nc12 |
| 97 | 99 | 96 | – | – | 73 | 10.1 | 38 | 547 | 13.2 | 17.6 | Nc1nc(NCc2cccs2)nc2sc(-c3cccs3)nc12 |
